A selection: hits, their analogues and other compounds. The true share with any hit is near 3%.
MIN6 prolif: inducers of beta-cell replication in MIN6 cells. MIN6 cells proliferation, ATPlite luminescence, 48 h; cells starved in 0.2% serum; 100% = growth in 10% serum. proliferation, % at 10 µM. hit rate 0.29% among 330,000;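 active = compounds whose signal lies at least 3.5 SD above the mean of all wells on their plate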;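 note: 0% = DMSO-treated cells in low-serum medium and 100% = 10% serum control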
iPSC survival up: enhancers of human iPSC single-cell survival. hiPSC single-cell survival, ATPlite luminescence; 100% = ROCK inhibitor wells, 0% = DMSO. hit rate 0.044% among 360,000. AID 602274. survival enhancement, % at 20 µM; in the data active = survival enhancement above about 18%;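 note: cells exposed to compounds for 16 hours before the ATP read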
Apaf1 inhib: human Apaf-1 inhibition | inhibition, % at 20 µM | AID 489030 | O14727 | hit rate 0.71% among 330,000 | reconstituted apoptosome caspase-3 activity, DEVD-Rh110 fluorescence; active = inhibition of at least 40% at 20 µM;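 note: plate controls were DMSO wells for no effect and DEVD-CHO caspase inhibitor wells for full effect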
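System – cell-free apoptosome with Apaf-1, procaspase-3 and caspase-9 · Buffer or medium – pH 7.5 Hepes buffer with CHAPS, BSA, DTT · Also added – cytochrome c with DEVD-Rh110 · Times – 30 min compound preincubation, 50 min activation, room temperature · Technique – Rh110 fluorescence intensity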
UBC13 inh: blocks human UBC13 polyubiquitin chain formation. TR-FRET. P61088. hit rate 0.47% among 330,000. AID 485273. inhibition, % at 20 µM; in the data active = inhibition above about 45%, passing the limit was not always enough
Target sequence (P61088 whole entry, looked up): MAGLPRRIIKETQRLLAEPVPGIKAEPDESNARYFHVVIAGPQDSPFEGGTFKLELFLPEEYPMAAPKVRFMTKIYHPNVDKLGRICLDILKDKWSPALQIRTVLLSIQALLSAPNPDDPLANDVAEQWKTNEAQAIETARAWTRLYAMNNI
MPTP inh: permeability transition pore inhibition. isolated mouse mitochondria, Ca2+ swelling absorbance, 30 min. inhibition, % at 10 µM. hit rate 1.4% among 360,000;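 active = inhibition of 50% or more, scaled per plate between neutral and stimulator controls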;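 note: 0% = DMSO wells given calcium and 100% = 1 mM EGTA wells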
Granule exo inh: lytic granule exocytosis inhibition; TALL-104 LAMP-1 surface exposure, flow cytometry; cells stimulated with thapsigargin and PMA; inhibition, % at 10 µM; hit rate 0.66% among 360,000; AID 651702;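 active = inhibition above about 55%, limit read from the data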
Granule exo CP1: lytic granule exocytosis inhibition. TALL-104 cells, LAMP-1 externalization, flow cytometry; stimulated with PMA plus thapsigargin. inhibition, % at 10 µM. hit rate 11% among 1,500. AID 651954. shares compounds with Granule exo inh; in the data active = inhibition above about 60%;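 note: 0% = stimulated vehicle wells and 100% = unstimulated wells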
* marks the source's active call; other numbers are inactive results; . = no result given.

SMILES	MIN6 prolif	iPSC survival up	Apaf1 inhib	UBC13 inh	MPTP inh	Granule exo inh	Granule exo CP1
CCCCN(C)c1c(C)nc2ccc(C(=O)NCc3ccc4c(c3)OCO4)cn12	.	-2	.	.	1	60*	-12
COc1ccc(C(=O)OC(C)C(=O)NC(C)CCc2ccccc2)c(OC)c1 (stereo not drawn)	-2	0	2	-8	0	58*	-12
CC1=C(C(=O)N2CCCCCC2)CC(CC(=O)NCc2cccs2)C(=O)N1CCC1=CCCCC1 (stereo not drawn)	.	-2	.	.	0	-12	.
CC(C(=O)N1CCc2ccccc21)N1CCN(c2cccc(C(F)(F)F)c2)CC1 (stereo not drawn)	-1	0	24	2	0	61*	-13
O=C(C[n+]1ccccc1)N/N=C/c1ccc(Cl)cc1	-3	-1	-14	8	-1	7	.
COc1ccc(NC(=O)Nc2c(O)ccc3ccccc23)cc1	-4	0	32	4	6	87*	-4
CCC(C(=O)n1cccc1C#N)c1ccccc1C (stereo not drawn)	-2	-3	0	12	0	70*	-5
COc1cc2c(cc1OC)[C@@H]1Cc3cc4c(cc3[C@H](C2)N1C)OCO4	0	2	-6	0	1	79*	-14
CCC1Nc2ncnc(N3CCCCC3)c2N(Cc2ccc(OC)cc2)C1=O (stereo not drawn)	1	4	8	11	-1	-1	.
CCCc1cc(=O)[nH]c(SCC(=O)Nc2cc(S(=O)(=O)N3CCOCC3)ccc2Cl)n1	-4	1	3	-17	1	-1	.
CC1(NC(=O)c2ccccc2)CCN(CCCc2ccccc2)C1=O (stereo not drawn)	1	-2	-2	4	0	3	.
O=C(CN(Cc1ccc(F)cc1)C(=O)CNS(=O)(=O)c1ccccc1)NCc1ccco1	0	0	10	0	-1	9	.
N=c1n(CCN2CCCCC2)c2ccccc2n1CC(=O)c1ccc(Cl)c(Cl)c1	-4	0	26	39	-2	83*	47
Cc1ccc(NC(=O)C(=O)NCc2ccc(/C=C(/C#N)C(=O)NCc3cccnc3)o2)cc1	-3	-1	-13	1	1	4	.
Cc1ccc(NC(=O)c2sccc2C)nc1	2	0	0	-13	-2	-7	.
CC1(c2nnnn2-c2ccc3c(c2)OCCO3)CCC(=O)N1Cc1cccc(C(F)(F)F)c1 (stereo not drawn)	.	1	.	.	-1	-3	.
CC(C)(C)[C@@H]1CCC(=O)N(CC[C@H](Sc2ccc(Br)cc2)c2ccccc2)CC1	-6	7	39	-5	0	65*	-5
Cn1c(-c2ccccc2)cc(=O)c2ccccc21	-1	-1	-8	0	1	-2	.
CCCCOc1ncnc2c1[nH]c1ccc(OCC)cc12	-1	-3	-15	-2	1	0	.
O=C(CCN1CCN(C(=O)c2ccccc2)CC1)c1ccc(Br)cc1	-4	0	10	4	1	82*	15
COc1ccc(C(=O)NCC2(c3ccccc3)CCCC2)c(OC)c1	-1	1	14	12	-1	88*	6
Cc1cccc(CN2CCc3c([nH]c4ccccc34)C2CC(C)C)n1 (stereo not drawn)	-4	0	-3	3	0	63*	-3
COc1cc(C(=O)NCc2ccccc2)ccc1OC(F)F	-1	-1	2	-5	1	0	.
COc1cccc(CN(C)C(=O)c2ccc(OCC(=O)N3CCOCC3)c(OC)c2)c1	0	0	-4	5	-3	8	.
COc1ccccc1C1CCN(Cc2cccc3ccccc23)CC1	-7	0	9	12	-1	60*	-3
SMILES	MIN6 prolif	iPSC survival up	Apaf1 inhib	UBC13 inh	MPTP inh	Granule exo inh	Granule exo CP1
CCCCn1c(NS(=O)(=O)c2ccccc2)c(S(=O)(=O)c2ccc(C)cc2)c2nc3ccccc3nc21	.	-1	.	.	11	-2	.
COc1ccccc1-c1sc2cc3c(cc2c1C#CCO)OCO3	-6	3	12	-18	2	8	.
CCOc1ccc2[nH]c(C)c(CN3CCN(C)CC3)c(=O)c2c1	-2	0	-8	6	0	68*	-11
Oc1ccc(-c2csc(Nc3ccc4c(c3)OCO4)n2)c(O)c1	.	0	.	.	1	-5	.
CCOc1cccc(Cc2c[nH]c(=O)[nH]c2=O)c1	.	5	.	.	-1	-6	.
COc1ccc(NC(=O)CSCC(=O)Nc2ccc(C)c(S(=O)(=O)N3CCCCCC3)c2)cc1	-1	0	9	4	-1	9	.
CC(=O)N(CCC(Cc1ccccc1)c1ccc2c(c1)OCO2)Cc1ccc(Cl)cc1 (stereo not drawn)	-7	0	33	2	0	90*	19
OC(COC(c1ccccc1)c1ccccc1)CN1CCN(c2cccc(Cl)c2)CC1 (stereo not drawn)	-6	0	26	-1	7	68*	-4
Cn1c(=O)c(N)c2c3c(c(Br)ccc31)C(=O)c1ccccc1-2	3	0	22	-77	4	86*	68*
CN(C)c1ccc(N=Cc2ccco2)cc1	-4	-5	16	-15	0	9	.
O=[N+]([O-])c1ccc(CN2CCC(Cc3ccccc3)CC2)cc1	-2	0	-7	8	0	52	.
CCCCCC/C=C/c1ccc(OC)c([C@H]2[C@H]3C=CC[C@@H](C)[C@@H]3C(=O)N2Cc2ccccc2)c1	-8	-4	5	-21	2	67*	-3
Cc1ccc(S(=O)(=O)n2nc(OC(=O)c3cccc(F)c3)cc2N)cc1	2	0	8	5	0	-12	.
Cc1cc(C)c(NC(=O)CNC(=O)COC(=O)/C=C/c2cccs2)c(C)c1	0	0	4	-1	2	2	.
COc1cccc(OC)c1C(=O)Nc1cccc(S(=O)(=O)Nc2ccccc2Cl)c1	-1	0	11	-10	-1	-1	.
CCC(c1nnnn1-c1ccc2c(c1)OCCO2)N1CCN(c2cc(C)ccc2C)CC1 (stereo not drawn)	.	1	.	.	2	0	.
O=C(NCc1ccncc1)C(=O)Nc1nc(C23CC4CC(CC(C4)C2)C3)cs1	-5	-1	21	-34	21	77*	-1

Compound activity: PubChem, several laboratories
